# Changes are numbered by the printed parent chain.
# Legend:
# Assay type in all cases: in vitro ADME
# [1] = molecular target: T1, OATP1B1*15 (Homo sapiens, UniProt Q9Y6L6, N130D/V174A); assay: Uptake into OATP1B1 variant-transfected vs wild-type HEK293 cells; details: for Uptake ratio (vs. wild‐type HEK293 cells): 2 minutes
# T1 sequence (Q9Y6L6 1-691 N130D/V174A): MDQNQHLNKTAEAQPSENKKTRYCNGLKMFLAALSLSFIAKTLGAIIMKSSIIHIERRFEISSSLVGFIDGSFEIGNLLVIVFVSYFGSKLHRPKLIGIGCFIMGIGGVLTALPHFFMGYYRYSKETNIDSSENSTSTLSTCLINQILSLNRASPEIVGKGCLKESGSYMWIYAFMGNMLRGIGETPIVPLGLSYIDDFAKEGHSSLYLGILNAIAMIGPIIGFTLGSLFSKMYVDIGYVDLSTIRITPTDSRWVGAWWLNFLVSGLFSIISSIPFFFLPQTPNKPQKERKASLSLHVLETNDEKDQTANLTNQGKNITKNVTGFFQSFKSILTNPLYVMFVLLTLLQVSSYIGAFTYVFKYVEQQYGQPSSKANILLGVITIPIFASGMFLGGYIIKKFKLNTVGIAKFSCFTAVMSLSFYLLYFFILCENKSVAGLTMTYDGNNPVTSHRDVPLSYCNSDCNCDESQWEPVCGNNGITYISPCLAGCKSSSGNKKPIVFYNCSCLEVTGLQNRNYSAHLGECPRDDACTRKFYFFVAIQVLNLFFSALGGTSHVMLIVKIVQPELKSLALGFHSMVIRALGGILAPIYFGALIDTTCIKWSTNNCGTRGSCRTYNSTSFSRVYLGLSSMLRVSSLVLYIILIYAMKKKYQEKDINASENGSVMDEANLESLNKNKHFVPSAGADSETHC
# Procedure, shortened: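 HEK293 cells stably expressing an OATP1B1 variant, alongside wild-type HEK293, were seeded at 0.5–1.2 × 10⁵ cells/well on poly-D-lysine plates. They grew 48 h at 37°C and 5% CO₂ in DMEM with 10% FBS, 1% pyruvate, nonessential amino acids and GlutaMAX. Substrate was 1 µM (0.5 µM where footnoted) for 2 min, then four ice-cold buffer washes and methanol lysis with internal standard. Uptake ratio (transfected/wild-type) is expressed as % of OATP1B1*14 in the same experiment; n=3 determinations.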
# [2] = molecular target: T2, OATP1B3 (Homo sapiens, UniProt Q9NPD5); assay: Uptake into transporter-transfected vs wild-type HEK293 cells; details: rosuvastatin 1 µM, two to four minutes
# T2 sequence (Q9NPD5 1-702): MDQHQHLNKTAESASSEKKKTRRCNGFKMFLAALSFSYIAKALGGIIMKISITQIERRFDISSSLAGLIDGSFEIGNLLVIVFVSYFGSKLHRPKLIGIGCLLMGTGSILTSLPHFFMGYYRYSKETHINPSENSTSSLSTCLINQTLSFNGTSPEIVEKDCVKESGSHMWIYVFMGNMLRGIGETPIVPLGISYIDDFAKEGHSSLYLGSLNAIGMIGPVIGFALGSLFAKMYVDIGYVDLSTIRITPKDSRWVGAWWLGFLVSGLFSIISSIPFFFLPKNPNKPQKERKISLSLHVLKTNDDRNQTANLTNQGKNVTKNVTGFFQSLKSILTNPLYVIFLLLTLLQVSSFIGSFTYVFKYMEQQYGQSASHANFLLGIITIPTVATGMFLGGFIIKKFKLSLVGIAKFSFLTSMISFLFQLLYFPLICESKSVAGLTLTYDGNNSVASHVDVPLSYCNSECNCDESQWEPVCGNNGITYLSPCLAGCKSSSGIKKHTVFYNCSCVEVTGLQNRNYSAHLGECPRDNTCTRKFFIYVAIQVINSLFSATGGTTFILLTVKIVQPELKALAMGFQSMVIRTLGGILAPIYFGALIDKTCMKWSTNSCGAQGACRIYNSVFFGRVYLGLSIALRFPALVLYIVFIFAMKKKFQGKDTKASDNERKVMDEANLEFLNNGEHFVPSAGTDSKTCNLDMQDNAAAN
# Procedure, shortened: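 HEK293 cells stably transfected with OATP1B1*1A, OATP1B3 or OATP2B1, plus wild-type cells, were seeded on poly-D-lysine plates. Culture was 48 h at 37°C in DMEM with 10% FBS, pyruvate, nonessential amino acids and GlutaMAX. Test compound was 1 µM for 2 min; rosuvastatin probe was 1 µM over 2–4 min. Cells were washed four times in ice-cold buffer and lysed in methanol with internal standard. Readouts were uptake ratio versus wild-type and glucuronide/probe ratio of ratios; mean ± SD, n=3 in one experiment.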
# [3] = molecular target: T3, OATP1B1*14 (Homo sapiens, UniProt Q9Y6L6, N130D/P155T); assay: Uptake into OATP1B1 variant-transfected vs wild-type HEK293 cells; details: for Uptake ratio as percentage of OATP1B1*14 in the same experiment: OATP1B1*14 (reference); for Uptake ratio (vs. wild‐type HEK293 cells): OATP1B1*14, 2 minutes
# T3 sequence (Q9Y6L6 1-691 N130D/P155T): T1 sequence (Q9Y6L6 1-691 N130D/V174A) with P155T, A174V
# [4] = experiment 1, substrate concentration 0.5 µM
structure (smiles),measurement,setting,value
CC(C)c1nc(N(C)S(C)(=O)=O)nc(-c2ccc(F)cc2)c1/C=C/[C@@H](O)C[C@@H](O)CC(=O)O [Rosuvastatin],Uptake ratio as percentage of OATP1B1*14 in the same experiment,[1]; [4],15%
same,Uptake ratio (vs. wild‐type HEK293 cells),[1]; [4],2.3 ± 0.2
same,Uptake ratio as percentage of OATP1B1*14 in the same experiment,"[1]; experiment 2, substrate 1 µM",13%
same,Uptake ratio (vs. wild‐type HEK293 cells),"[1]; experiment 2, substrate 1 µM",5.0 ± 0.2
same,"Uptake ratio (vs. wild‐type HEK293 cells), probe",[2],69.8 ± 1.9
same,Uptake ratio as percentage of OATP1B1*14 in the same experiment,[3]; [4],100%
same,Uptake ratio as percentage of OATP1B1*14 in the same experiment,"[3]; experiment 2, substrate 1 µM",100%
same,Uptake ratio (vs. wild‐type HEK293 cells),[3]; [4],15 ± 0.2
same,Uptake ratio (vs. wild‐type HEK293 cells),"[3]; experiment 2, substrate 1 µM",40 ± 3.3
same,Uptake ratio (vs. wild‐type HEK293 cells),"[3]; experiment 3, substrate 1 µM",85 ± 5.3

# From paper PMC7983942 (Clinical Pharmacology and Therapeutics, 2020)
